# Bioassay records (PubChem)
# TRPC6 activator: mouse TRPC6 channel activation; HEK293-TRPC6 membrane potential dye fluorescence; stronger effect = higher value; B-score at 10 µM; Q61143; 310,000 tested, 0.13% active; AID 2550;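 active = B-score of the integrated fluorescence ratio above library mean plus 3 SD, and starting fluorescence ratio within library mean plus 5 SD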;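 note: higher score means more depolarization so channel activation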
# Target sequence (Q61143 whole entry, looked up): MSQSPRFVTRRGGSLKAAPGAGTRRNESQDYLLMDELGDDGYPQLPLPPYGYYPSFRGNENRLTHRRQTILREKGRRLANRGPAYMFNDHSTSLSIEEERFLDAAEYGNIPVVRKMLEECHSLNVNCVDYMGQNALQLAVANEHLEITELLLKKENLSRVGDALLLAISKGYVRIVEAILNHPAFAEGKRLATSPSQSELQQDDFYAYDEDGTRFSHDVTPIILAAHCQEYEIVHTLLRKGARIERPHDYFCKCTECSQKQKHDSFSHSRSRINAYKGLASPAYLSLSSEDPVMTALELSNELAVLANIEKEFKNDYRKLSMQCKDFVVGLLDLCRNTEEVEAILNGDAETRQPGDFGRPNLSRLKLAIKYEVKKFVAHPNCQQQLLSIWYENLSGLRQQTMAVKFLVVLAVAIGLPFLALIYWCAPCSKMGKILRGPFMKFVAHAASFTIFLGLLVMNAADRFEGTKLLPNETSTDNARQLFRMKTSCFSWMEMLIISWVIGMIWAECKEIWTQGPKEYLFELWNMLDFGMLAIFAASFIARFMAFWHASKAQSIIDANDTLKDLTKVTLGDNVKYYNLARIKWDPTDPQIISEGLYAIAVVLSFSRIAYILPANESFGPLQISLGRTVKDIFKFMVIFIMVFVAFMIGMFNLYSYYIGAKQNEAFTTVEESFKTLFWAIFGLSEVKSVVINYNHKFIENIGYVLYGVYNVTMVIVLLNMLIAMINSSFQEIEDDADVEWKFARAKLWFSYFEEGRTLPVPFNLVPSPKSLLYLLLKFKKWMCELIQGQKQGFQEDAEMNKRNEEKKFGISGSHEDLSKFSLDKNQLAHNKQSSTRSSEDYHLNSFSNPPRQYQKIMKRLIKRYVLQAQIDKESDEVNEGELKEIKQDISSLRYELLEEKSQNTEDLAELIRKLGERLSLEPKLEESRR
# TRPC4 act: TRPC4 (mouse) channel activation | Q9QUQ5 | HEK293 TRPC4beta/mu-opioid, Fluo4 calcium fluorescence; stronger effect = higher value | B-score at 10 µM | 310,000 tested, 0.49% active;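 active = B-score above 5 SD of library B-scores, and initial fluorescence ratio not above library mean plus 5 SD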;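 note: positive B-score marks a calcium rise read as TRPC4 activation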
#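 System: HEK293 cells stably co-expressing mouse TRPC4beta and mu-opioid receptor; Schedule: Fluo4 dye loading 45 min at room temperature, 110 s recording; Detection: Fluo4 fluorescence, kinetic; Evaluation: B-scored integrated calcium fluorescence ratio; Controls: buffer (low) and maximal DAMGO (high).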
# TRPC6 inh: blocks the mouse TRPC6 cation channel. 310,000 tested, 1.1% active. B-score at 10 µM. Q61143. HEK293-TRPC6, membrane potential dye, ACh-evoked depolarization; stronger effect = lower value;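 active = B-score under library mean minus 3 SD, initial fluorescence not abnormally high, positive integrated signal ratio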;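 note: B-score derived from integrated fluorescence ratio over the kinetic read; more negative B-score means stronger inhibition of depolarization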
# TRPC4 block: inhibitors of mouse TRPC4 channel. AID 2247. 300,000 tested, 0.39% active. B-score at 10 µM. Q9QUQ5. HEK293 TRPC4beta/mu-opioid, DAMGO-evoked Fluo4 calcium flux; stronger effect = lower value;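 active = B-score over 3 SD under the library average, no early fluorescence shift, positive overall ratio signal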
#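 Material: HEK293 cells with stable TRPC4beta plus mu-opioid receptor expression; probe or stimulus: DAMGO in two steps, submaximal then maximal; technique: Fluo4 calcium fluorescence by kinetic imaging, 5 s 1 Hz baseline; measure: integrated fluorescence ratio relative to baseline, converted to per-well B score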
# TRPC4 potent: allosterically enhances the mouse TRPC4 cation channel. HEK293 TRPC4beta/mu-opioid, DAMGO EC20, Fluo-4 Ca2+ flux; stronger effect = higher value. AID 2227. 310,000 tested, 0.42% active. B-score at 10 µM;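 active = B-score of calcium response area above 5 SD of library B-scores, with initial fluorescence ratio within 5 SD of library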;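 note: B-score of integrated fluorescence ratio over time as area under calcium response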
# HEK293 MPD ctr: counter-screen for TRPC6 modulators: effect in parental HEK293 cells. membrane potential signal change, % at 10 µM. membrane potential dye fluorescence. shares compounds with TRPC6 inh. 2,400 tested, 51% active;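 active = membrane potential signal moves up or down beyond 5 SD from buffer-only wells, on both duplicate plates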
# HEK293 MPD ctr 2: second counter-screen for TRPC6 modulators: effect in parental HEK293 cells; shares compounds with TRPC6 inh; membrane potential dye fluorescence; after compound, maximal acetylcholine stimulation; inhibition, % at 10 µM; 2,400 tested, 14% active; AID 488926;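 active = membrane potential signal drops by more than 5 SD from the mean control signal, in both duplicate plates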;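 note: plate controls were acetylcholine ECmax control wells for no effect and buffer only wells for full effect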
# TRPC4 ctr mod: tests whether TRPC6 modulators also affect mouse TRPC4 | HEK293 TRPC4/mu-opioid, membrane potential fluorescence | percent change from control (negative = decrease, positive = increase), % at 10 µM | shares compounds with TRPC6 inh | 2,400 tested, 69% active;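 active = membrane potential signal moved up or down beyond 5 SD of buffer control wells, in both duplicate plates, actives on both sides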;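 note: plate controls were assay buffer wells for no effect and DAMGO maximal-effect wells for full effect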
# TRPC4 ctr inh 2: second check of whether TRPC6 modulators also affect mouse TRPC4; shares compounds with TRPC6 inh; HEK293 TRPC4/mu-opioid, membrane potential dye fluorescence; stimulated with maximal-effect DAMGO; inhibition, % at 10 µM; 2,400 tested, 55% active; AID 488928;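 active = drop in membrane potential signal beyond 5 SD of the control wells in both duplicate plates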;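 note: TRPC4 counter screen for TRPC6 hits run under conditions tuned for TRPC6 not TRPC4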
# TRPC6 inh conf: mouse TRPC6 inhibitor confirmation; shares compounds with TRPC6 inh; HEK293-TRPC6, membrane potential dye, ACh-evoked depolarization; inhibition, % at 10 µM; 3,300 tested, 43% active;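 active = fluorescence ratio falls more than 5 SD below the full-stimulation control mean, in both duplicate runs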;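 note: integrated fluorescence ratio of peak minus minimum over baseline after agonist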
# TRPC6 act conf: confirmation of mouse TRPC6 activators; shares compounds with TRPC6 inh; HEK293-TRPC6 membrane potential dye fluorescence, FDSS; activation, % at 10 µM; 2,800 tested, 11% active; AID 488961;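 active = ratio signal rise beyond 5 SD above unstimulated control wells' mean, seen in both duplicate runs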;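 note: plate controls were buffer EC0 wells for no effect and acetylcholine ECmax response for full effect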
# Numbers without * were called inactive; i = inactive; nt = not tested or not shown. Shown are actives, neighbours in structure and some others; about 2.3% of the full set was active somewhere.
SMILES,TRPC6 activator,TRPC4 act,TRPC6 inh,TRPC4 block,TRPC4 potent,HEK293 MPD ctr,HEK293 MPD ctr 2,TRPC4 ctr mod,TRPC4 ctr inh 2,TRPC6 inh conf,TRPC6 act conf
COc1ccc(NC(C)=O)cc1CNC(=O)COc1ccccc1C(=O)Nc1cccc(C)c1C,i,i,i,i,i,nt,nt,nt,nt,nt,nt
O=C(O)c1ccc(N2CCc3ccccc32)c([N+](=O)[O-])c1,i,i,i,i,i,nt,nt,nt,nt,nt,nt
COc1ccc2c(c1)c(C(O)CN1CCN(Cc3ccc4c(c3)OCO4)CC1)c(C)n2C (stereo unspecified),i,i,-6.3*,i,i,i,i,-9.5%*,68%*,52%*,i
CCN(CC)c1ccc(S(=O)(=O)N2CCCCC2)cc1NC(=O)C1CCC1,12*,i,-5.5*,i,i,i,i,22%*,30%*,76%*,96%*
Cc1c(C(O)CN2CCN(Cc3ccc4c(c3)OCO4)CC2)c2ccccc2n1C (stereo unspecified),i,i,-5.1*,i,i,i,i,11%*,88%*,55%*,i
COc1ccccc1NC(=O)/C(=C\c1cccnc1)NC(=O)c1ccc(C)cc1,i,i,i,i,i,nt,nt,nt,nt,nt,nt
Cc1cccc(C(=O)OCC(=O)N2CCCC2=O)c1[N+](=O)[O-],i,i,i,i,i,nt,nt,nt,nt,nt,nt
C/C(=N\Nc1nc2ccccc2[nH]1)c1ccc(C)o1,i,i,-6*,i,i,-140%*,60%*,-26%*,80%*,76%*,i
COc1ccccc1-c1ccc(/C=C2\C=CC(=O)O2)o1,31*,i,i,i,i,706%*,i,204%*,i,i,121%*
CCOc1ccc(-c2cc(C(=O)N/N=C(\C)c3cccnc3)c3ccccc3n2)c(OCC)c1,i,i,i,i,i,nt,nt,nt,nt,nt,nt
CC(Oc1ccccc1)C(=O)Nc1ccc(NC(=O)c2ccccc2)cc1 (stereo unspecified),i,i,i,i,i,nt,nt,nt,nt,nt,nt
O=C(CN1CCS(=O)(=O)CC1)N/N=C/c1cccc(C(F)(F)F)c1,i,i,-5.3*,i,i,i,i,i,i,i,i
Cc1c(CCOC(=O)CC23CC4CC(CC(C4)C2)C3)sc[n+]1Cc1ccccc1,i,i,-5.3*,-6*,i,i,i,i,40%*,56%*,i
C#Cc1ccc(CN2CCC(Oc3ccc(C(=O)NCc4ccccn4)cc3)CC2)cc1,i,i,i,i,i,nt,nt,nt,nt,nt,nt
CCCC(=O)NC(=S)Nc1ccc(S(=O)(=O)Nc2ccc(OCC)cc2)cc1,i,i,i,i,i,nt,nt,nt,nt,nt,nt
CN(C)CCCN(C(=O)c1ccco1)c1nc2c(F)cc(F)cc2s1,i,i,-7.1*,i,i,-158%*,i,-34%*,82%*,52%*,i
COc1nc(-c2cccc([N+](=O)[O-])c2)nc2ccccc12,i,i,i,i,i,nt,nt,nt,nt,nt,nt
CCOC(=O)C1CCN(C(=O)C2CCN(S(=O)(=O)N3CCC4(CC3)OCCO4)CC2)CC1,i,i,i,i,i,nt,nt,nt,nt,nt,nt
COc1ccc(CC(=O)Nc2cc(Cl)ccc2C(=O)O)cc1,i,i,i,i,i,nt,nt,nt,nt,nt,nt
CC[n+]1c(/C=C/c2ccc(OC(C)=O)c(OC)c2)ccc2ccccc21,i,i,-7.6*,i,i,-264%*,124%*,-45%*,70%*,77%*,i
Cc1cc(C)c2nc(C)cc(Nc3ccc(C(=O)N(C)C)cc3)c2c1,i,i,-5.4*,i,i,-114%*,i,-22%*,i,i,i
CCOC(=O)c1cn(CC)c2ccc(Br)cc2c1=O,i,i,-6*,i,i,-106%*,i,-16%*,i,i,i
O=C(NNC1=C(C(=O)C(F)(F)F)CCC1)c1ccccc1O,i,i,-5.2*,i,i,i,i,i,i,38%*,i
CN1CCN(c2ccc([N+](=O)[O-])cc2NC(=O)c2ccccc2)CC1,i,i,-6.4*,i,i,-323%*,i,-50%*,36%*,i,i
Cc1cccc(C(C(=O)NC2CCCCC2)N(C(=O)c2csnn2)C2CC2)c1 (stereo unspecified),i,i,i,i,i,nt,nt,nt,nt,nt,nt
Cn1c(=O)[nH]c(=O)c2c1nc(N1CCN(Cc3ccccc3)CC1)n2CCSc1ncccn1,i,i,-7.9*,i,i,-329%*,96%*,-59%*,62%*,58%*,i
CN1CCN(c2nc(N3CCN(CCO)CC3)nc3ccccc23)CC1,i,i,-7.1*,i,i,-453%*,84%*,-72%*,72%*,80%*,i
c1ccc(Cn2nnc3ccccc32)cc1,i,i,i,i,i,nt,nt,nt,nt,nt,nt
Cc1ccc(NC(=O)CSCC(=O)N(C)CC(=O)Nc2cccc3ccccc23)cc1,i,i,i,i,i,nt,nt,nt,nt,nt,nt
Cc1cccc(Nc2cc(C)nc3ccccc23)c1,i,i,-6*,i,i,-140%*,60%*,-26%*,73%*,66%*,i
